Compounds with a hit are over-represented: about 2.1% of the library has one in this group of screens.
PABP1 MLLE inh: inhibitors of microRNA-mediated deadenylation, human PABP1 MLLE binding | P11940 | GST-MLLE / FITC-PAM2 fluorescence polarization | inhibition, % at 20 µM | 360,000 tested, 0.36% active | AID 588489; in the data active = inhibition above about 35%, passing the limit was not always enough;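 also: plate controls were DMSO wells with GST-MLLE for no effect and wells lacking GST-MLLE protein for full effect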
EBNA-1 inh: blocks EBNA-1 binding to DNA; EBNA-1 DNA binding, fluorescence polarization; inhibition, % at 14.8 µM; 300,000 tested, 0.34% active; in the data active = inhibition above about 28%
eIF4H inh: inhibitors of RNA binding by human eIF4H. Q15056. eIF4H fluorescence polarization binding assay. inhibition, % at 35 µM. 290,000 tested, 0.94% active. AID 2012;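 also: calls also rest on retests at 20 µM and on dose response follow-up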
ZTA DNA inh: counter-screen for EBNA-1 inhibitors: inhibitors of Epstein-Barr virus ZTA; P03206; 320,000 tested, 0.15% active; ZTA-DNA binding, fluorescence polarization; inhibition, % at 11 µM; in the data active = inhibition above about 33%
Target sequence (P03206 whole entry, looked up): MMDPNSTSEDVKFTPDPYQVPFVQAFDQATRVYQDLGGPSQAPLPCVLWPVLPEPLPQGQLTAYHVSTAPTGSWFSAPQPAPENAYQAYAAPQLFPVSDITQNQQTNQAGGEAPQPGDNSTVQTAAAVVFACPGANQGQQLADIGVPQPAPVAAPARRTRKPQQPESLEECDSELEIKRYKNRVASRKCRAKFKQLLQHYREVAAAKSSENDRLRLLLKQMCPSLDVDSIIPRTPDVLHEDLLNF
NS3 helicase inh: inhibitors of Hepatitis C virus NS3 helicase. 290,000 tested, 0.56% active. inhibition, % at 10.9 µM. NS3 helicase DNA unwinding, Cy5 molecular beacon fluorescence;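 active = inhibition above the mean of all tested compounds plus 3 SD, set per campaign, cut at about 35% in these data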;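 also: 0% = DMSO wells and 100% = thioflavine S control wells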
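Measured by: Cy5 fluorescence, 0 and 60 min reads / Assay system: NS3 helicase fragment of HCV / Control set: low DMSO, high thioflavine S at 110 µM / Times: 1 h reaction at 25 °C, ATP-initiated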
PABP FP inh: PABP-poly(A) binding inhibition; PABP-poly(A) RNA binding, fluorescence polarization; inhibition, % at 35 µM; 290,000 tested, 1% active; AID 2014;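 also: calls also rest on retests at 20 µM and on dose response follow-up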
* hit, by the source's call. Unless noted, no rule for the calls is given here.

CN1C=CC2=C(C#N)C(N)C(C#N)(C#N)[C@H](c3ccccc3)[C@H]2C1 (stereo not given in full) was read as PABP1 MLLE inh 48.4*, EBNA-1 inh -4.5, eIF4H inh inconclusive, ZTA DNA inh 2.6, NS3 helicase inh -2.6 and PABP FP inh 13.8.
For CCCS(=O)(=O)NC(=O)C1(C)CCN(C(=O)c2ccccc2C(F)(F)F)C1 (stereo not given) the results were PABP1 MLLE inh -8.3.
`COCc1ccc(CN2CCc3c([nH]c4ccccc34)C2CC(C)C)o1` (stereo not given) gave PABP1 MLLE inh -12.8, EBNA-1 inh 6.2, eIF4H inh 67.4, ZTA DNA inh 10.6, NS3 helicase inh -1.5 and PABP FP inh 119.2*.
`Cc1ccc(NC(=O)COn2nnc3ccc(S(=O)(=O)N(C)C)cc32)cc1F` gave PABP1 MLLE inh -12.5, EBNA-1 inh -1.0, eIF4H inh 3.7, ZTA DNA inh -8.6, NS3 helicase inh -8.4 and PABP FP inh -1.2.
`O=C(NC(=S)Nc1cccc(S(=O)(=O)NC2=NCCC2)c1)c1cc(-c2ccco2)nc2ccccc12` gave PABP1 MLLE inh 68.9, EBNA-1 inh -2.0, eIF4H inh 76.4, ZTA DNA inh -6.3, NS3 helicase inh 29.2 and PABP FP inh 38.4.
Screening COc1cc(/C=c2\sc3nc(-c4ccncc4)nn3c2=O)ccc1OC(C)=O returned eIF4H inh -8.0, NS3 helicase inh 5.8 and PABP FP inh -3.6.
`COc1cccc(CN(C)C(=O)c2ccc3nccnc3c2)c1` gave PABP1 MLLE inh -5.2, EBNA-1 inh 0.8, eIF4H inh 87.8*, ZTA DNA inh -1.3, NS3 helicase inh 7.6 and PABP FP inh 89.6*.
For CC(C)(C)NC(=O)C(c1cccs1)N(CC1CCCO1)C(=O)c1ccc(-c2ccccc2)[nH]1 (stereo not given) the results were PABP1 MLLE inh 1.1, EBNA-1 inh 7.4, eIF4H inh active, ZTA DNA inh 2.5, NS3 helicase inh -16.0 and PABP FP inh 50.5.
For CC(=O)Nc1ccc(S(=O)(=O)NCC(=O)N2CCN(S(=O)(=O)c3cccs3)CC2)cc1 the results were PABP1 MLLE inh 43.2* and ZTA DNA inh -0.6.
`C=CCC(c1ccccc1F)N(CCN1CCOCC1)C(=O)Nc1cccc(Cl)c1` (stereo not given) gave PABP1 MLLE inh 7.9, EBNA-1 inh -3.2, eIF4H inh -1.7, ZTA DNA inh 8.6, NS3 helicase inh -4.0 and PABP FP inh 15.5.
CCOc1ccccc1N1CCN(CC(=O)N(CC(C)C)c2c(N)n(CC(C)C)c(=O)[nH]c2=O)CC1 was read as PABP1 MLLE inh -4.1, EBNA-1 inh 7.2, eIF4H inh 9.0*, ZTA DNA inh 1.4, NS3 helicase inh 4.0 and PABP FP inh 51.2*.
CCCc1cc(=O)[nH]c(SCC(=O)N2CCN(S(=O)(=O)c3ccc(Cl)cc3)CC2)n1 was read as PABP1 MLLE inh 10.4, EBNA-1 inh 12.4, eIF4H inh 56.0*, ZTA DNA inh -8.6, NS3 helicase inh -0.9 and PABP FP inh -9.4.
Cn1c(SCC(=O)c2ccc(O)c(O)c2)nnc1-c1cccs1 was read as PABP1 MLLE inh 6.9, EBNA-1 inh -5.3, eIF4H inh 50.0*, ZTA DNA inh -7.3, NS3 helicase inh 16.0 and PABP FP inh 32.6*.
For CCCOc1cccc(C(=O)N/N=C/c2coc3ccccc3c2=O)c1 the results were PABP1 MLLE inh 6.3, eIF4H inh -6.9, NS3 helicase inh -0.1 and PABP FP inh -8.0.
`CC(C)NC(=O)CCCc1ccccc1` gave PABP1 MLLE inh 2.1, EBNA-1 inh -2.5, eIF4H inh -13.9, ZTA DNA inh -2.6, NS3 helicase inh -5.5 and PABP FP inh 3.2.
For c1cn(CCCNC2=NCCCCC2)cn1 the results were PABP1 MLLE inh 0.6, EBNA-1 inh 8.0, eIF4H inh -7.4, ZTA DNA inh 3.0, NS3 helicase inh 9.3 and PABP FP inh -8.0.
Screening COC(=O)[C@@H](NC(=O)Nc1ccc(C(C)=O)cc1)C(C)C returned PABP1 MLLE inh 0.8, EBNA-1 inh 4.0, eIF4H inh 56.9*, ZTA DNA inh 11.8, NS3 helicase inh 0.5 and PABP FP inh 36.3.
`Cc1ccc(C)n1-c1sc2c(c1C(=O)O)CCCC2` gave PABP1 MLLE inh 16.0, EBNA-1 inh -2.9, eIF4H inh 96.5, ZTA DNA inh -5.5, NS3 helicase inh 33.0 and PABP FP inh 13.7.
Screening c1cc2c3c(cccc3c1)C(N1CCOCC1)=N2 returned PABP1 MLLE inh 32.7, EBNA-1 inh 2.4, eIF4H inh 58.2, ZTA DNA inh 13.3, NS3 helicase inh 2.6 and PABP FP inh 47.4*.
Screening CN(Cc1ccc(C(F)(F)F)cc1)C(=O)c1ccc2ccccc2n1 returned PABP1 MLLE inh -2.1, EBNA-1 inh 5.6, eIF4H inh 0.9, ZTA DNA inh -2.3, NS3 helicase inh -5.3 and PABP FP inh -2.4.
For N#C/C(=C\c1c(N2CCN(Cc3ccccc3)CC2)nc2ccccn2c1=O)S(=O)(=O)c1ccccc1 the results were PABP1 MLLE inh -11.8, EBNA-1 inh 11.9, eIF4H inh inconclusive, ZTA DNA inh 10.4, NS3 helicase inh -26.0 and PABP FP inh 23.2*.
For Cc1c(N2C(=O)/C(=C3/C(=O)N(C)c4ccccc43)SC2=S)c(=O)n(-c2ccccc2)n1C the results were PABP1 MLLE inh 31.7, EBNA-1 inh 9.3, eIF4H inh 3.9, ZTA DNA inh 10.7, NS3 helicase inh -1.6 and PABP FP inh 1.1.
Screening O=c1c2ccccc2ncn1CCCSc1ccc(Cl)cc1 returned PABP1 MLLE inh -11.0, EBNA-1 inh -9.5, eIF4H inh -3.2, ZTA DNA inh 1.3, NS3 helicase inh 7.0 and PABP FP inh -6.8.
`O=C(O)c1cc(Cl)c2c(c1)[C@@H]1C=CC[C@@H]1[C@H](c1ccc(S(=O)(=O)N3CCOCC3)cc1)N2` gave PABP1 MLLE inh 24.0, EBNA-1 inh 7.3, eIF4H inh 73.5*, ZTA DNA inh 11.4, NS3 helicase inh 25.8 and PABP FP inh 4.1*.
`O=C1CCc2cc(S(=O)(=O)Nc3ccccc3F)cc3c2N1CCC3` gave PABP1 MLLE inh -8.5, EBNA-1 inh -2.3 and ZTA DNA inh 0.8.
`Cc1cc(C)cc(NC(=O)CCN2CCCC2)c1` gave PABP1 MLLE inh -18.8, EBNA-1 inh 3.3, eIF4H inh -12.2, ZTA DNA inh -2.0, NS3 helicase inh -9.2 and PABP FP inh 71.1*.
Cc1cc(C)cc(C(O)c2ncc(-c3ccc(F)cc3)[nH]2)c1 (stereo not given) was read as PABP1 MLLE inh -11.8.
C/C(=N\Nc1ccc(C(=O)O)cc1)c1ccc(Br)cc1 was read as PABP1 MLLE inh 13.9, EBNA-1 inh -1.0, eIF4H inh 50.9*, ZTA DNA inh 12.2, NS3 helicase inh -3.2 and PABP FP inh 36.1.
For CCOc1ccc(N2C(=O)CC(Sc3ccccc3C(=O)O)C2=O)c([N+](=O)[O-])c1 (stereo not given) the results were PABP1 MLLE inh 40.5*, EBNA-1 inh -0.7, eIF4H inh -4.4, ZTA DNA inh 0.0, NS3 helicase inh 17.5 and PABP FP inh -5.0.
Screening Cc1cccc(N2CCN(C(=O)c3ccc4nc(-c5ccco5)c(-c5ccco5)nc4c3)CC2C)c1 (stereo not given) returned PABP1 MLLE inh 11.5, EBNA-1 inh 4.3, eIF4H inh 92.8*, ZTA DNA inh -18.3, NS3 helicase inh 29.6 and PABP FP inh 79.4*.

Assay outcomes: PubChem BioAssay, several laboratories
